Four compounds from ChEMBL document CHEMBL3259712, “New 5-unsubstituted dihydropyridines with improved CaV1.3 selectivity as potential neuroprotective agents against ischemic injury” (J Med Chem, 2014) can be followed below.

Series [1] relates to SH-SY5Y. Description: Neuroprotective activity against rotenone-oligomycin A-induced oxidative stress in human SH-SY5Y cells assessed as survival incubated with rot/oligo for 8 hrs followed by treated with compound at 5 uM for 16 hrs by MTT assay (Rvb =70.6 +/- 1.8%). It counts as functional. The settings on record: read-out: Survival. The procedure, abridged:
(§1)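 SH-SY5Y cells cultured 24 h, then exposed to rotenone/oligomycin A (30/10 μM) for 8 h at 37 °C. Stressor removed; compound in 1% FBS medium added for 16 h. DMSO-only control. MTT reduction (5 mg/mL, 2 h, 37 °C; OD 540 nm). Survival relative to untreated basal; mean ± SEM of five to seven cultures in triplicate.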
For orientation: Tetrazolium dyes change colour on reduction, which living cells bring about.

Series [2] concerns Hippocampus. Description: Neuroprotective activity against oxygen-glucose deprivation induced-oxidative stress in rat hippocampal slices assessed as maximum protection treated at 10 uM during 120 mins of reoxygenation period by MTT assay (Rvb =40%). It counts as functional. The procedure, abridged: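 Transverse hippocampal slices ([…] as printed) from adult male Sprague−Dawley rats (275−325 g). After 30 min stabilization, 15 min OGD at 37 °C in glucose-free Krebs (2-deoxyglucose) under 95% N₂/5% CO₂, then 120 min reoxygenation in oxygenated Krebs with compound (1, 3, 10 μM) present. MTT at 0.5 mg/mL for 30 min at 37 °C; control slices set as 100%; five experiments.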

The subject of series [3] is SH-SY5Y. Description: Neuroprotective activity against K+ induced Ca2+ overload in human SH-SY5Y cells assessed as protection at 5 uM after 24 hrs by MTT assay relative to control. It is filed as functional. The procedure, abridged: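 SH-SY5Y cells, 1 × 10⁵/well, 1% FBS medium, up to 13 passages. Compound diluted from 10⁻² M DMSO stock to 5 μM and co-incubated 24 h with 70 mM K⁺ (hypertonic); DMSO-only controls. MTT at 5 mg/mL for 2 h at 37 °C, read at 540 nm. % protection computed against basal as 100% survival and normalized to K⁺ toxicity; at least five cultures in triplicate.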

Series [4] is described as follows: Selectivity ratio of IC50 for human Cav1.3 channel to IC50 for rat Cav1.2 channel.
The subject of series [5] is SH-SY5Y. Description: Neuroprotective activity against rotenone-oligomycin A-induced oxidative stress in human SH-SY5Y cells assessed as protection incubated with rot/oligo for 8 hrs followed by treated with compound at 5 uM for 16 hrs by MTT assay relative to control. It counts as functional. The procedure, abridged:
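SH-SY5Y cells cultured 24 h, then exposed to rotenone/oligomycin A (30/10 μM) for 8 h at 37 °C. Stressor was removed and cells incubated 16 h with compound in 1% FBS medium. Melatonin 0.3 μM was the positive control, and compounds were used at 5 μM. Viability by MTT; % protection against basal as 100%, normalized to rot/olig toxicity; five to seven cultures in triplicate.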

Series [6] concerns SH-SY5Y. Description: Neuroprotective activity against rotenone-oligomycin A-induced oxidative stress in human SH-SY5Y cells assessed as survival at 5 uM co-incubated rot/oligo for 24 hrs by MTT assay (Rvb =65.6 +/- 1.3%). The settings on record: read-out: Survival. It is filed as functional.
For series [7], the system named is SH-SY5Y. Description: Neuroprotective activity against rotenone-oligomycin A-induced oxidative stress in human SH-SY5Y cells assessed as protection at 5 uM co-incubated rot/oligo for 24 hrs by MTT assay relative to control. It is filed as functional. The procedure, abridged: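 SH-SY5Y cells in 1% FBS medium co-incubated 24 h with compound and rotenone/oligomycin A (30/10 μM). Melatonin 0.3 μM was the positive control, and compounds were used at 5 μM. Viability by MTT reduction at 540 nm. % protection computed against basal as 100% and normalized to rot/olig toxicity; five to seven cultures in triplicate.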

Series [8] has as its target Voltage-dependent L-type calcium channel subunit alpha-1C (Rattus norvegicus, UniProt P22002). As to the kind of experiment: Inhibition of rat Cav1.2 channel in rat mesenteric artery assessed as relaxation of 70 mM K+ induced contraction. It is filed as tissue-based. The settings on record: for inhibition (INH): rat. The procedure, abridged:
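Third-order mesenteric artery segments (2 mm) from 6-month-old Wistar Kyoto rats on a wire myograph, isometric tension, Krebs−Henseleit at 37 °C, pH 7.4. Segments equilibrated, stretched to optimal diameter, tested with 120 mM KCl, endothelium checked with 10 μM acetylcholine.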

Series [9] deals with SH-SY5Y. As to the kind of experiment: Neuroprotective activity against K+ induced Ca2+ overload in human SH-SY5Y cells assessed as survival at 5 uM after 24 hrs by MTT assay (reference value: 52.1 +/- 3.5%). It counts as functional. The settings on record: read-out: Survival.
The target in series [10] is Voltage-dependent L-type calcium channel subunit alpha-1D (Homo sapiens, UniProt Q01668). As to the kind of experiment: Inhibition of human Cav1.3 channel in human SH-SY5Y cells assessed as 70 mM K+ induced calcium elevation compound treated 15 mins before stimulus by Fluo-4/AM assay. It counts as cell-based. The procedure, abridged:
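SH-SY5Y cells grown 2 days, loaded with 10 μM Fluo-4/AM for 1 h at 37 °C in serum-free medium, washed with Krebs-HEPES and held 15 min at room temperature. Compound applied 15 min before 70 mM KCl.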

The subject of series [11] is SH-SY5Y. As to the kind of experiment: Neuroprotective activity against rotenone-oligomycin A-induced oxidative stress in human SH-SY5Y cells assessed as protection at 0.3 uM co-incubated rot/oligo for 24 hrs by MTT assay relative to control. It counts as functional.
The test system of series [12] is SH-SY5Y. As to the kind of experiment: Neuroprotective activity against rotenone-oligomycin A-induced oxidative stress in human SH-SY5Y cells assessed as survival incubated with rot/oligo for 8 hrs followed by treated with compound at 0.3 uM for 16 hrs by MTT assay (Rvb =70.6 +/- 1.8%). The settings on record: read-out: Survival. It is filed as functional. The procedure, abridged: as §1

For series [13], the system named is SH-SY5Y. Description: Neuroprotective activity against rotenone-oligomycin A-induced oxidative stress in human SH-SY5Y cells assessed as protection incubated with rot/oligo for 8 hrs followed by treated with compound at 0.3 uM for 16 hrs by MTT assay relative to control. It counts as functional.
In series [14] the test system is SH-SY5Y. As to the kind of experiment: Neuroprotective activity against rotenone-oligomycin A-induced oxidative stress in human SH-SY5Y cells assessed as survival at 0.3 uM co-incubated rot/oligo for 24 hrs by MTT assay (Rvb =65.6 +/- 1.3%). It is filed as functional. The settings on record: read-out: Survival.
Series [15] deals with SH-SY5Y. Description: Neuroprotective activity against K+ induced Ca2+ overload in human SH-SY5Y cells assessed as protection at 0.3 uM after 24 hrs by MTT assay relative to control. It is filed as functional.
The subject of series [16] is SH-SY5Y. Description: Neuroprotective activity against K+ induced Ca2+ overload in human SH-SY5Y cells assessed as survival at 0.3 uM after 24 hrs by MTT assay (reference value: 52.1 +/- 3.5%). It counts as functional. The settings on record: read-out: Survival.

Structures are written as SMILES. Activity calls are given as the source filed them. No cut-off for these calls is given here.

Sequence of Voltage-dependent L-type calcium channel subunit alpha-1C (P22002 whole entry): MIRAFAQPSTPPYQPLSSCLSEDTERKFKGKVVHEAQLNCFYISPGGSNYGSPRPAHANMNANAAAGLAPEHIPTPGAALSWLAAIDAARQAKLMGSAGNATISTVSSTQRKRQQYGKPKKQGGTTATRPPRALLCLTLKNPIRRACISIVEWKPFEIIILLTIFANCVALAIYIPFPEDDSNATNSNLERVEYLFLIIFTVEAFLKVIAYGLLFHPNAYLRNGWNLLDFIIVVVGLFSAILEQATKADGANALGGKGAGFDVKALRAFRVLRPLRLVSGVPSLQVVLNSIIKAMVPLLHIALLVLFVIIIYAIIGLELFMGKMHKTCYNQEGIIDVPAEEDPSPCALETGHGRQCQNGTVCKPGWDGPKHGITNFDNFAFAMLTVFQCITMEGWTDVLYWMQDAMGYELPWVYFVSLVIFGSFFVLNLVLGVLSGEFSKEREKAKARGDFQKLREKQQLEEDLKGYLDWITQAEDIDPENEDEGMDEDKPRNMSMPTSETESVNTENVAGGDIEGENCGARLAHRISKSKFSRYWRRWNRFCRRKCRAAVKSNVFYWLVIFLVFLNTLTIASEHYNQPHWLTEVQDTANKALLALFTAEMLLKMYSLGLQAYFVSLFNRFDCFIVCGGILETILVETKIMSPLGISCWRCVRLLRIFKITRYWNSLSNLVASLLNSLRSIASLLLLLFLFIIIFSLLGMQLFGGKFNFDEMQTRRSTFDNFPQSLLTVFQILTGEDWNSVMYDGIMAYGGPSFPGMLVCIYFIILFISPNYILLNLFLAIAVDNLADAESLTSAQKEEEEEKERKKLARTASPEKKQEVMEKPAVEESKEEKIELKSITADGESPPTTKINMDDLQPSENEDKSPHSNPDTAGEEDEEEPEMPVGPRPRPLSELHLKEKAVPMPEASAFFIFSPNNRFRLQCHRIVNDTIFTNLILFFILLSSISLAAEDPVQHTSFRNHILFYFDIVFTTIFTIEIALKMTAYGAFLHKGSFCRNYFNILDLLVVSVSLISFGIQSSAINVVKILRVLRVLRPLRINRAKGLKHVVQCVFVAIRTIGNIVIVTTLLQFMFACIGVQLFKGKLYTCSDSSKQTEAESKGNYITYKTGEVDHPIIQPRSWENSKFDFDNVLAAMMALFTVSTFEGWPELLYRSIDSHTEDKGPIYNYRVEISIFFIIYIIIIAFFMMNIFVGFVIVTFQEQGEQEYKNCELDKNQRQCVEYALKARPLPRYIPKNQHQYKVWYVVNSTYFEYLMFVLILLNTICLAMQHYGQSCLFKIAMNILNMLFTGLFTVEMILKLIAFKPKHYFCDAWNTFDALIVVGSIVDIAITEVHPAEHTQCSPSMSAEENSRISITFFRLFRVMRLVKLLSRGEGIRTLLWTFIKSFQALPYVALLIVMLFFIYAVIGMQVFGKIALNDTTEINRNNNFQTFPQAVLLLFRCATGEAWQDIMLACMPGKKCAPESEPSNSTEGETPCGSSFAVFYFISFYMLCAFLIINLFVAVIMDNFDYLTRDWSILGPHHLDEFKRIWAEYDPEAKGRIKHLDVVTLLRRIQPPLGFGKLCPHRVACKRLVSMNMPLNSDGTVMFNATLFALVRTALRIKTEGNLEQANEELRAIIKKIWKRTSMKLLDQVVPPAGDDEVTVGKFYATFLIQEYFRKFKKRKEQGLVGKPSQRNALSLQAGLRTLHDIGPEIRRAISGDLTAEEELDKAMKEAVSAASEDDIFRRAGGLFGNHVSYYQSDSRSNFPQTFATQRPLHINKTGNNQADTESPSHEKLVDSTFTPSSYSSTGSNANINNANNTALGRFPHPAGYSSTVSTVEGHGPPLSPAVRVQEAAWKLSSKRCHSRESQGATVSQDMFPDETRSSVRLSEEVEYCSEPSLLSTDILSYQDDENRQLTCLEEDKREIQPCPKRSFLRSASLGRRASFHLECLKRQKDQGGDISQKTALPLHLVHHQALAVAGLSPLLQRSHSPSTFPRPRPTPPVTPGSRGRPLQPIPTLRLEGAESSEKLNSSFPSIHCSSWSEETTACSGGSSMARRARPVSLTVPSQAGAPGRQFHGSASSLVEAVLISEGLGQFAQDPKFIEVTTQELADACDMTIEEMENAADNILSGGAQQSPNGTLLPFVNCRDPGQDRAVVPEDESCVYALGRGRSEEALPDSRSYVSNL
Sequence of Voltage-dependent L-type calcium channel subunit alpha-1D (Q01668 whole entry): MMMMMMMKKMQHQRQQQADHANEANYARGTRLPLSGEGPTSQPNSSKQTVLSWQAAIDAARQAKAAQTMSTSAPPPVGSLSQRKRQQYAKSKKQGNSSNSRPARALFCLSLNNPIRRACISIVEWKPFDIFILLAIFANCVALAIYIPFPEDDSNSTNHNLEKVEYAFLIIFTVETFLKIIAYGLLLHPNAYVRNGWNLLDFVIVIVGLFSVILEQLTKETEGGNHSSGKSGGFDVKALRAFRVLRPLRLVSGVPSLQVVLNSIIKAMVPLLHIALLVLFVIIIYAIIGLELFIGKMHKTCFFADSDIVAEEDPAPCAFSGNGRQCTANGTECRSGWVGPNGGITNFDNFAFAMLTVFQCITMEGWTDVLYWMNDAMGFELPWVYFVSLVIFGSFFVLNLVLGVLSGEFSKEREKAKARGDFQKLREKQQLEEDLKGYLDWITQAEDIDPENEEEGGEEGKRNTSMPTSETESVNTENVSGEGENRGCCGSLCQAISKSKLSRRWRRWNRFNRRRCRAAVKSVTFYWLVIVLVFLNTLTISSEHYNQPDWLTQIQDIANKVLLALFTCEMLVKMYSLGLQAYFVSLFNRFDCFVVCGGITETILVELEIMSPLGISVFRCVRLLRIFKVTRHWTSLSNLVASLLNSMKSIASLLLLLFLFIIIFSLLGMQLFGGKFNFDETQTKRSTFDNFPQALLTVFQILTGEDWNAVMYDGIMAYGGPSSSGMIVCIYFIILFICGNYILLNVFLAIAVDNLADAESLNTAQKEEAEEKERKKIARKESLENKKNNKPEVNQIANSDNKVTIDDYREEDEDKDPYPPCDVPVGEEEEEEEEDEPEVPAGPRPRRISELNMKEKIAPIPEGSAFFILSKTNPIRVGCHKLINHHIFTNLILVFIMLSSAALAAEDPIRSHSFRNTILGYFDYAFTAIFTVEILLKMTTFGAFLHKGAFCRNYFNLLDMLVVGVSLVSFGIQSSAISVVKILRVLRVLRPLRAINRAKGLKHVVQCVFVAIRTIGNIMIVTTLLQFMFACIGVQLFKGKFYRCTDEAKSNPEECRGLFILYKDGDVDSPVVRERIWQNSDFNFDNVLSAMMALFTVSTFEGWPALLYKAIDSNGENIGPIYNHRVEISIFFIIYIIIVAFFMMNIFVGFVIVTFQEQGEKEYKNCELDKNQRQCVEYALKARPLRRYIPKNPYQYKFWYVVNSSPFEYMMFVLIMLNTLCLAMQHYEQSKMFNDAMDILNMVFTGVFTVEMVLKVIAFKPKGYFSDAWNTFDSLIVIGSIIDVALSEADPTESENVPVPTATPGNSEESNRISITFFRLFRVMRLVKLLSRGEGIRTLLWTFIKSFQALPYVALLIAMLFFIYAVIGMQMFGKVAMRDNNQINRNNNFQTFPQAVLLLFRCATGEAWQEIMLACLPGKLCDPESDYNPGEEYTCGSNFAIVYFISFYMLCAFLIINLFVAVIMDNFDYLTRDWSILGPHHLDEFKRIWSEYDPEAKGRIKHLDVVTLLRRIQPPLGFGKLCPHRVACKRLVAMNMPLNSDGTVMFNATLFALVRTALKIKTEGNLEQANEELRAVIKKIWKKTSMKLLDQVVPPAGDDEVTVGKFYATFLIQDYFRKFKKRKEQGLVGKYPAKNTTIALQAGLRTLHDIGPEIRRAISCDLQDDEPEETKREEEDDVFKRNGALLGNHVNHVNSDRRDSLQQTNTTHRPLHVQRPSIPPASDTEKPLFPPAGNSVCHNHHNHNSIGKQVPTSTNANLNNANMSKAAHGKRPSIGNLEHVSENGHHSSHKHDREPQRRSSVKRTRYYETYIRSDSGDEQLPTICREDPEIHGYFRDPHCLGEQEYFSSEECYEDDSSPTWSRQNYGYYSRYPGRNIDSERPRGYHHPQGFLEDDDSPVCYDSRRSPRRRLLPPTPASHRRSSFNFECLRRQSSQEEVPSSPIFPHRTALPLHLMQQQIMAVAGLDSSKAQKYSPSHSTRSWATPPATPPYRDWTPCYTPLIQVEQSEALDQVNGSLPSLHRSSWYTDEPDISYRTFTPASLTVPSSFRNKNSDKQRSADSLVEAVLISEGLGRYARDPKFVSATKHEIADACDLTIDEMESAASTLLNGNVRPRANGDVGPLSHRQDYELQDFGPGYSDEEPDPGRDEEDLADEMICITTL

In general, IC50 refers to the midpoint of a concentration-inhibition curve. For the compound `CC1=C(C(=O)SC(C)(C)C)C(/C(C)=C/c2ccccc2)C=C(c2ccccc2)N1` (configuration not stated), the results for the viability at 5 µM in series [1], in series [6] and in [9] were 86.2%, 83.7% and 69%, respectively. Also, the Activity in [2] came out at 45%; in [3], 35.3%; in series [5], 52.2%; in series [7], 52.4%. Further, the Ratio IC50 in series [4] stood at 3.1. Moreover, the IC50 in series [8] is 20.3 µM; in [10], 63.1 µM. The “inhibition (INH)” value in series [8] is given as “Dose-dependent effect”.
Usually inhibition stands for the change of the read-out against control, counted positive when it falls. With `CCOC(=O)C1=C(C)NC(c2ccccc2)=CC1c1ccc(C)cc1` (configuration not stated), the viability at 5 µM came to 88% in series [1], 83.5% in [6] and 72.3% in series [9]. In addition, the Activity is given as 45% in series [2], 39.8% in series [3], 60.1% in series [5] and 53.3% in [7]. Moreover, the Ratio IC50 in [4] was determined as 1.9. In addition, the IC50 amounted to 10.6 µM in series [8] and 20.6 µM in series [10]. Further, in series [8], the “inhibition (INH)” value is given as “Dose-dependent effect”. In addition, in series [10], the inhibition is 43%.
Take `COc1ccc2[nH]cc(CCNC(C)=O)c2c1` [MELATONIN]: the Activity in series [11] amounted to 44.7%; in [13], 58.3%. In addition, the results for the viability at 0.3 µM in series [12] and in [14] were 87.8% and 82.5%, respectively.
Regarding `COC(=O)C1=C(C)NC(C)=C(C(=O)OC)C1c1ccccc1[N+](=O)[O-]` [NIFEDIPINE], the viability at 5 µM in [1] worked out at 73.8%; in [6], 78.4%; in series [9] it was 62.9%. For the same compound, in [2], the result was inactive. Further, the Activity in series [3] came out at 20%; in series [5], 11.7%; in series [7], 29.3%; in series [15] it was 15.8%. The “inhibition (INH)” value in series [8] is given as “Dose-dependent effect”. Moreover, in series [16], the viability at 0.3 µM came out at 58.7%.
